Lmaj promast – Leishmania major promastigote growth inhibition. AID 1063. hit rate 9% among 200,000. Leishmania major promastigotes, resazurin fluorescence viability. inhibition, % at 10 µM; in the data active = inhibition above about 50%;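 also: promastigotes grown with compound for 44 hours at 28 °C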
Dynein transport – blocks dynein driven cargo transport along microtubules; z-score, hits read low; hit rate 0.47% among 220,000; AID 1381; 3617.4 mouse cells, GR-EGFP nuclear translocation imaging; test concentration mostly 20 µM; stimulated with dexamethasone, 1 µM; hits give low values;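 active = plate z-score of nuclear minus cytoplasmic receptor signal below a set negative limit, without overly bright fluorescence or cell loss, cut at about -3.5 in these data, passing the limit was not always enough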;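 also: z-score of nuclear minus cytoplasmic ring GR-EGFP intensity difference per well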
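Buffer or medium – tet-free medium with charcoal-stripped serum · Signal – automated 10x imaging of fixed Hoechst-stained cells · Also added – dexamethasone agonist, 1.0 µM final, for 30 min · Incubation – induction 48 h, compound 1 h, agonist 30 min · Read-out – GR-EGFP nuclear translocation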
CHOP inh – blocks CHOP induction under ER stress; CHO-K1 CHOP-promoter luciferase, tunicamycin-induced, 15-18 h; inhibition, % at 10 µM; hit rate 3.8% among 220,000; AID 2732;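 active = compounds that reduced the stress-induced luciferase reporter signal by more than about 70% of percent inhibition, limit read from the data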
XBP1 UPR activ – adaptive UPR (XBP1) activation. CHO-XBP1 luciferase reporter, IRE1-XBP1 UPR activation, luminescence; percent of tunicamycin response, DMSO as zero. activation, % at 20 µM. hit rate 0.33% among 330,000;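 active = versus positive control, 20 µM dose yields 30% or more activation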
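Assay system: IRE1-XBP1 luciferase reporter CHO line. Input: 1000 cells/well. Buffer or medium: F12 with 10% serum. Doses: 20 µM, 1% DMSO. Times: overnight seeding at 37 °C, 6 h compound treatment at 37 °C. Technique: Steady-Glo luciferase glow luminescence, 10 min after reagent addition.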
CHOP UPR activ – activators of apoptotic arm of unfolded protein response (CHOP) | CHO-CHOP luciferase reporter, UPR activation, luminescence; percent of tunicamycin response over DMSO baseline | activation, % at 10 µM | hit rate 0.34% among 330,000;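 active = at 10 µM dose, activation of 40% or more, normalized to positive control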
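Material: CHO-CHOP cells, stable luciferase reporter of PERK-eIF2a-CHOP signalling; quantity: 500 reporter cells seeded per well; buffer or medium: F12 medium containing 10% fetal bovine serum; compound: one dose, 10 µM in 0.5% DMSO; incubation: 6 h compound treatment, 37 °C; measured by: Steady-Glo luciferase luminescence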
T cruzi inh – T. cruzi replication inhibition | inhibition, % (concentration not given with the values) | T. cruzi beta-gal in NIH3T3, luminescence, 90 h | hit rate 1.4% among 300,000;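 active = mean inhibition across valid replicates above about 55%, limit read from the data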;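 also: signal also drops with host cell toxicity which is not excluded here; higher percent means less beta-gal luminescence so fewer parasites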
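System: NIH/3T3 fibroblasts plus reporter T. cruzi. Medium: DMEM plus 2% FBS. Probe or stimulus: 5000 reporter trypomastigotes per well. Compound: single 50 nL compound addition per well in DMSO. Incubation: co-culture of at least 90 h after 3 h attachment. Detection: GalScreen β-gal luminescence, detergent lysis, 60 min. Evaluation: parasite load inhibition, %.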
Hits are given with their value; n = inactive; x = no result given. The entries come from a sample that favours hits as a whole.

SMILES	Lmaj promast	Dynein transport	CHOP inh	XBP1 UPR activ	CHOP UPR activ	T cruzi inh
O=C(NCCOC12CC3CC(CC(C3)C1)C2)c1cccc(Br)c1	93.7	n	n	n	n	n
CCCn1c(=N)n(CC(=O)c2ccco2)c2ccccc21	n	n	n	n	n	n
C=CCOC(=O)C1=C(C)NC(=O)NC1c1cc2c(cc1Br)OCO2 (configuration not stated)	x	x	x	n	n	n
COc1ccccc1/C=C(/C(=O)OCC(=O)N(C)Cc1ccccc1)c1ccccc1	n	n	n	n	n	n
COc1ccccc1NC(=S)NC(=O)CCCOc1ccc(Cl)cc1Cl	n	n	77.2	n	n	n
O=C(COC(=O)c1c[nH]c(=O)[nH]c1=O)Nc1cccc([N+](=O)[O-])c1	x	x	x	n	n	x
CC(C)(C)c1ccc(NC(=O)c2c(F)cccc2Cl)cc1	x	n	n	n	n	n
CCN1CCN(S(=O)(=O)c2ccc(OC)c(NC(=O)c3ccccc3F)c2)CC1	x	x	x	n	n	n
CC1C/C(=C/c2cccn2C)C(=O)/C(=C/c2cccn2C)C1 (configuration not stated)	86.3	n	n	n	n	n
O=C(N/N=C(\c1ccccc1)c1ccccn1)c1ccccc1Cl	x	x	x	n	n	61.7
O=C(N/N=C/c1ccccc1Cl)c1ccncc1	x	x	x	n	n	n
Cc1cc(NC(=NC2CC2)c2ccccc2F)n(-c2ccccc2)n1	n	n	n	n	n	n
CCC(=O)NC(c1ccccc1)c1c(OC(C)=O)ccc2ccccc12 (configuration not stated)	n	n	n	n	n	n
CCOc1cc(CNCCc2ccccc2)ccc1OCC(=O)NC(C)(C)C	100	n	n	n	n	n
O=C(CCCN1Cc2ccccc2C1)c1ccc(F)cc1	93.0	n	n	n	n	n
COc1ccc(S(=O)(=O)N2CCOC23CCN(S(C)(=O)=O)CC3)cc1	x	x	x	n	n	n
CCOC(=O)c1sc2ccccc2c1OC(=O)c1ccccc1	n	n	81	n	n	n
COC(=O)N/N=C/c1ccc(-c2cc(Cl)cc(Cl)c2)o1	n	n	n	n	n	n
Cc1cc(C(=O)NNc2ccccc2F)no1	x	n	n	n	n	61
N=c1n(Cc2ccccc2)c2ccccc2n1CC(O)c1ccco1 (configuration not stated)	89.3	n	n	n	n	n
COc1ccccc1NS(=O)(=O)c1cccc(C(=O)N2CCN(Cc3ccc4c(c3)OCO4)CC2)c1	x	x	x	n	n	n
COc1ccc2cc3cc(C(=O)NCCCN4CCC(C)CC4)oc3nc2c1	x	x	x	n	n	n
CCCN1CCC(NC(=S)Nc2ccc([N+](=O)[O-])cc2)CC1	83	n	n	n	n	n
O=[N+]([O-])c1cc(C(F)(F)F)ccc1N1CCN(S(=O)(=O)c2ccc3c(c2)CCCC3)CC1	66.5	n	n	n	n	n
CCc1nnc(SC(C)C(=O)Nc2nccs2)n1C (configuration not stated)	x	x	x	n	n	n
SMILES	Lmaj promast	Dynein transport	CHOP inh	XBP1 UPR activ	CHOP UPR activ	T cruzi inh
CCOC(=O)c1c(NC(=O)CN2C(=O)C(=O)N(C(C)C)C2=O)sc(C)c1CC	x	x	x	n	n	x
OCC1(CCOc2ccccc2)CCN(CC2=Cc3cc(Cl)ccc3OC2)CC1	94	n	n	n	n	n
O=C(N1CCN(c2ccccc2F)CC1)C12CC3CC(CC(C3)C1)C2	n	n	n	n	n	n
CCc1ccccc1N(CC(=O)NCc1ccco1)C(=O)c1snc(C(N)=O)c1N	62	n	n	n	n	n
CCCn1c(NC(=O)c2ccc([N+](=O)[O-])o2)nc2ccccc21	x	x	x	n	n	57.8
O=C(NCCCN1CCCC1)c1ccc(CSCc2cccc(Cl)c2)o1	99	n	n	n	n	n

Source: PubChem (several laboratories)
